Data taken from ChEMBL document CHEMBL3272198, “Preparation and in vitro antifungal activities of some quinolizidine derived hemiaminals and beta-tert-amino sulfides” (1976).
Active and inactive are the calls of the source. The rule behind the calls is not given here.

Columns and labels:
[1] = system: Blastomyces dermatitidis; assay: Antifungal activity against Blastomyces dermatitidis Gilchrist & Stokes isolate 1107 at 20 ug/ml after 2 weeks (reference value: 35 mm); type: functional; settings: Gilchrist & Stokes isolate 1107, 336 h, read-out: DIZ
[2] = system: Histoplasma capsulatum; assay: Antifungal activity against Histoplasma capsulatum Darling isolate 1098 at 40 ug/ml after 1 week (reference value: 12 mm); type: functional; settings: Darling isolate 1098, 168 h, read-out: DIZ
[3] = system: Histoplasma capsulatum; assay: Antifungal activity against Histoplasma capsulatum Darling isolate 1098 at 60 ug/ml after 2 weeks (reference value: 21 mm); type: functional; settings: Darling isolate 1098, 336 h, read-out: DIZ
[4] = system: Blastomyces dermatitidis; assay: Antifungal activity against Blastomyces dermatitidis Gilchrist & Stokes isolate 1107 at 20 ug/ml after 1 week (reference value: 20 mm); type: functional; settings: Gilchrist & Stokes isolate 1107, 168 h, read-out: DIZ
Procedure, shortened: (§1)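 Mycelial phase grown on Sabouraud dextrose agar at 25°C. Agar pH was set to 6 before the test solution was added and was 5.0-5.5 after. Test solutions contained HOAc and Me2SO, and solvent and blank controls were included. Each quadrant was center-inoculated with a 2 × 2 mm piece of a 2-week-old mycelial culture. Colony diameter was measured weekly for 3 weeks and reported as total increments (mm). Duplicates were run.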

[5] = system: Blastomyces dermatitidis; assay: Antifungal activity against Blastomyces dermatitidis Gilchrist & Stokes isolate 1099 at 100 ug/ml after 2 weeks (reference value: 27 mm); type: functional
[6] = system: Histoplasma capsulatum; assay: Antifungal activity against Histoplasma capsulatum Darling isolate 1098 at 100 ug/ml after 3 weeks (reference value: 28 mm); type: functional
[7] = system: Histoplasma capsulatum; assay: Antifungal activity against Histoplasma capsulatum Darling isolate 1098 at 10 ug/ml after 1 week (reference value: 12 mm); type: functional; settings: Darling isolate 1098, 168 h, read-out: DIZ
[8] = system: Histoplasma capsulatum; assay: Antifungal activity against Histoplasma capsulatum Darling isolate 1098 at 20 ug/ml after 2 weeks (reference value: 21 mm); type: functional; settings: Darling isolate 1098, 336 h, read-out: DIZ
[9] = system: Blastomyces dermatitidis; assay: Antifungal activity against Blastomyces dermatitidis Gilchrist & Stokes isolate 1107 at 20 ug/ml after 3 weeks (reference value: 40 mm); type: functional; settings: Gilchrist & Stokes isolate 1107, 504 h, read-out: DIZ
[10] = system: Blastomyces dermatitidis; assay: Antifungal activity against Blastomyces dermatitidis Gilchrist & Stokes isolate 1107 at 100 ug/ml after 3 weeks (reference value: 40 mm); type: functional; settings: Gilchrist & Stokes isolate 1107, 504 h, read-out: DIZ; procedure, shortened: as §1
[11] = system: Histoplasma capsulatum; assay: Antifungal activity against Histoplasma capsulatum Darling isolate 1098 at 40 ug/ml after 3 weeks (reference value: 28 mm); type: functional; settings: Darling isolate 1098, 504 h, read-out: DIZ
[12] = system: Blastomyces dermatitidis; assay: Antifungal activity against Blastomyces dermatitidis Gilchrist & Stokes isolate 1099 at 60 ug/ml after 3 weeks (reference value: 34 mm); type: functional; settings: Gilchrist & Stokes isolate 1099, 504 h, read-out: DIZ; procedure, shortened: as §1
[13] = system: Histoplasma capsulatum; assay: Antifungal activity against Histoplasma capsulatum Darling isolate 1098 at 20 ug/ml after 3 weeks (reference value: 28 mm); type: functional; settings: Darling isolate 1098, 504 h, read-out: DIZ
[14] = system: Blastomyces dermatitidis; assay: Antifungal activity against Blastomyces dermatitidis Gilchrist & Stokes isolate 1099 at 80 ug/ml after 3 weeks (reference value: 34 mm); type: functional; settings: Gilchrist & Stokes isolate 1099, 504 h, read-out: DIZ; procedure, shortened: as §1
[15] = system: Blastomyces dermatitidis; assay: Antifungal activity against Blastomyces dermatitidis Gilchrist & Stokes isolate 1107 at 80 ug/ml after 2 weeks (reference value: 35 mm); type: functional; settings: Gilchrist & Stokes isolate 1107, 336 h, read-out: DIZ; procedure, shortened: as §1
[16] = system: Blastomyces dermatitidis; assay: Antifungal activity against Blastomyces dermatitidis Gilchrist & Stokes isolate 1099 at 20 ug/ml after 2 weeks (reference value: 27 mm); type: functional; settings: Gilchrist & Stokes isolate 1099, 336 h, read-out: DIZ
[17] = system: Histoplasma capsulatum; assay: Antifungal activity against Histoplasma capsulatum Darling isolate 1106 at 60 ug/ml after 1 week (reference value: 14 mm); type: functional
[18] = system: Blastomyces dermatitidis; assay: Antifungal activity against Blastomyces dermatitidis Gilchrist & Stokes isolate 1107 at 40 ug/ml after 3 weeks (reference value: 40 mm); type: functional; settings: Gilchrist & Stokes isolate 1107, 504 h, read-out: DIZ; procedure, shortened: as §1
[19] = system: Blastomyces dermatitidis; assay: Antifungal activity against Blastomyces dermatitidis Gilchrist & Stokes isolate 1099 at 100 ug/ml after 1 week (reference value: 14 mm); type: functional
[20] = system: Blastomyces dermatitidis; assay: Antifungal activity against Blastomyces dermatitidis Gilchrist & Stokes isolate 1099 at 20 ug/ml after 1 week (reference value: 14 mm); type: functional; settings: Gilchrist & Stokes isolate 1099, 168 h, read-out: DIZ; procedure, shortened: as §1
[21] = system: Blastomyces dermatitidis; assay: Antifungal activity against Blastomyces dermatitidis Gilchrist & Stokes isolate 1107 at 60 ug/ml after 2 weeks (reference value: 35 mm); type: functional; settings: Gilchrist & Stokes isolate 1107, 336 h, read-out: DIZ; procedure, shortened: as §1
[22] = system: Blastomyces dermatitidis; assay: Antifungal activity against Blastomyces dermatitidis Gilchrist & Stokes isolate 1099 at 40 ug/ml after 3 weeks (reference value: 34 mm); type: functional; settings: Gilchrist & Stokes isolate 1099, 504 h, read-out: DIZ; procedure, shortened: as §1
[23] = system: Histoplasma capsulatum; assay: Antifungal activity against Histoplasma capsulatum Darling isolate 1098 at 10 ug/ml after 3 weeks (reference value: 28 mm); type: functional; settings: Darling isolate 1098, 504 h, read-out: DIZ
[24] = system: Histoplasma capsulatum; assay: Antifungal activity against Histoplasma capsulatum Darling isolate 1106 at 20 ug/ml after 3 weeks (reference value: 31 mm); type: functional; settings: Darling isolate 1106, 504 h, read-out: DIZ
[25] = system: Blastomyces dermatitidis; assay: Antifungal activity against Blastomyces dermatitidis Gilchrist & Stokes isolate 1099 at 10 ug/ml after 3 weeks (reference value: 34 mm); type: functional; settings: Gilchrist & Stokes isolate 1099, 504 h, read-out: DIZ; procedure, shortened: as §1
[26] = system: Blastomyces dermatitidis; assay: Antifungal activity against Blastomyces dermatitidis Gilchrist & Stokes isolate 1099 at 20 ug/ml after 3 weeks (reference value: 34 mm); type: functional; settings: Gilchrist & Stokes isolate 1099, 504 h, read-out: DIZ
[27] = system: Histoplasma capsulatum; assay: Antifungal activity against Histoplasma capsulatum Darling isolate 1098 at 60 ug/ml after 3 weeks (reference value: 28 mm); type: functional; settings: Darling isolate 1098, 504 h, read-out: DIZ
[28] = system: Histoplasma capsulatum; assay: Antifungal activity against Histoplasma capsulatum Darling isolate 1106 at 80 ug/ml after 3 weeks (reference value: 31 mm); type: functional
[29] = system: Histoplasma capsulatum; assay: Antifungal activity against Histoplasma capsulatum Darling isolate 1106 at 10 ug/ml after 2 weeks (reference value: 25 mm); type: functional; settings: Darling isolate 1106, 336 h, read-out: DIZ
[30] = system: Blastomyces dermatitidis; assay: Antifungal activity against Blastomyces dermatitidis Gilchrist & Stokes isolate 1107 at 80 ug/ml after 1 week (reference value: 20 mm); type: functional
[31] = system: Histoplasma capsulatum; assay: Antifungal activity against Histoplasma capsulatum Darling isolate 1106 at 60 ug/ml after 2 weeks (reference value: 25 mm); type: functional
[32] = system: Histoplasma capsulatum; assay: Antifungal activity against Histoplasma capsulatum Darling isolate 1106 at 80 ug/ml after 2 weeks (reference value: 25 mm); type: functional
[33] = system: Trichophyton rubrum; assay: Antifungal activity against Trichophyton rubrum Castellani Sab.1112 at 40 to 80 ug/ml after 2 weeks; type: functional, organism-based
Procedure, shortened: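 Compound in aqueous HOAc/Me2SO was filter-sterilized and mixed into melted (50°) Sabouraud dextrose agar. Agar pH was 7.0-7.5 before addition and 6.0-6.5 after, giving final levels of 10-100 μg/ml. Quadrant plates were center-inoculated with a 2 × 2 mm piece of a 2-week-old mycelial culture, sealed and kept at 25°C. Colony expansion was measured weekly, with solvent and blank controls, in duplicate.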

[34] = Darling isolate 1106, 336 h, read-out: DIZ

Row | SMILES | zone of inhibition at 20 µg/mL [1] [mm] | zone of inhibition at 40 µg/mL [2] [mm] | zone of inhibition at 60 µg/mL [3] [mm] | zone of inhibition at 20 µg/mL [4] [mm] | zone of inhibition at 10 µg/mL [7] [mm] | zone of inhibition at 20 µg/mL [8] [mm] | zone of inhibition at 20 µg/mL [9] [mm] | zone of inhibition at 100 µg/mL [10] [mm] | zone of inhibition at 40 µg/mL [11] [mm] | zone of inhibition at 60 µg/mL [12] [mm] | zone of inhibition at 20 µg/mL [13] [mm] | zone of inhibition at 80 µg/mL [14] [mm] | zone of inhibition at 80 µg/mL [15] [mm] | zone of inhibition at 20 µg/mL [16] [mm] | zone of inhibition at 40 µg/mL [18] [mm] | zone of inhibition at 20 µg/mL [20] [mm] | zone of inhibition at 60 µg/mL [21] [mm] | zone of inhibition at 40 µg/mL [22] [mm] | zone of inhibition at 10 µg/mL [23] [mm] | zone of inhibition at 20 µg/mL [24] [mm] | also measured
1 | CS[C@@]1(C)CC[C@@H]2CCCCN2C1O (stereo not given in full) | 34 | 9 | 18 | 21 | 11 | 18 | 40 | 40 | 30 | 32 | 31 | 33 | 29 | 26 | 40 | 15 | 31 | 34 | 31 | 26 | zone of inhibition at 100 µg/mL ([5]; Gilchrist & Stokes isolate 1099, 336 h, read-out: DIZ): 25 mm; zone of inhibition at 100 µg/mL ([6]; Darling isolate 1098, 504 h, read-out: DIZ): 30 mm; zone of inhibition at 60 µg/mL ([17]; Darling isolate 1106, 168 h, read-out: DIZ): 10 mm; zone of inhibition at 100 µg/mL ([19]; Gilchrist & Stokes isolate 1099, 168 h, read-out: DIZ): 13 mm; zone of inhibition at 10 µg/mL [25]: 38 mm; zone of inhibition at 20 µg/mL [26]: 35 mm; zone of inhibition at 60 µg/mL [27]: 30 mm; zone of inhibition at 80 µg/mL ([28]; Darling isolate 1106, 504 h, read-out: DIZ): 26 mm; zone of inhibition at 10 µg/mL [29]: 21 mm; zone of inhibition at 80 µg/mL ([30]; Gilchrist & Stokes isolate 1107, 168 h, read-out: DIZ): 18 mm; zone of inhibition at 60 µg/mL [31, 34]: 19 mm; zone of inhibition at 80 µg/mL [32, 34]: 19 mm
2 | C[C@@H]1CC[C@@H](c2ccoc2)N2C(O)[C@@](C)(Sc3ccccc3)CC[C@@H]12 (stereo not given in full) | 18 | 6 | 2 | 7 | 10 | 14 | 22 | 3 | 13 | 9 | 18 | 4 | 3 | 14 | 18 | 7 | 10 | 14 | 25 | 15 | Activity [5]: Active; Activity [6]: Active; Activity [17]: Active; Activity [19]: Active; zone of inhibition at 10 µg/mL [25]: 27 mm; diameter of the inhibition zone (DIZ) [33]: Active; zone of inhibition at 20 µg/mL [26]: 18 mm; zone of inhibition at 60 µg/mL [27]: 8 mm; Activity [28]: Active; zone of inhibition at 10 µg/mL [29]: 19 mm; Activity [30]: Active; Activity [31]: Active; Activity [32]: Active
